Active and inactive are the calls of the source. No cut-off for these calls is given here.
Columns and labels:
HepG2 [1] = assay: Inhibition of NF-kappaB in human HepG2 cells assessed as reduction in TNFalpha-induced p65 nuclear translocation at 4 uM pretreated with LPS for 15 mins followed by compound addition and measured after 2 hrs by DAPI staining based fluorescence microscopy; assay type: cell-based; conditions: time 135.0 min, in the assay text read “pretreated with TNF-alpha” for “pretreated with LPS”
How it was run: (§1)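 HepG2 exposed to TNF-α (10 ng/mL) for 15 min, then 4.0 µM compound for 2 h. Fixed at room temperature and blocked with 3% BSA. Anti-p65 (1:200) overnight at 4 °C, then secondary (1:200) for 30 min at room temperature. Nuclei stained with DAPI; p65 location imaged on a high-content fluorescence system. Repeated three times.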

SMMC-7721 [2] = assay: Induction of apoptosis in human SMMC-7721 cells assessed as late apoptotic cells at 4 uM incubated for 24 hrs by annexin V-FITC and PI staining based flow cytometry analysis (reference value: 5.4 %); assay type: functional
How it was run: (§2)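 Cells seeded at 2×10^5 per well and treated 24 h with 1.0, 2.0 or 4.0 µM, or DMSO. Harvested, washed twice in cold PBS, resuspended at 1×10^5 cells/mL in buffer. Stained with Annexin V-FITC plus propidium iodide for 15 min at room temperature in the dark, then analysed by flow cytometry.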

HepG2 [3] = assay: Induction of apoptosis in human HepG2 cells assessed as early apoptotic cells at 4 uM incubated for 24 hrs by annexin V-FITC and PI staining based flow cytometry analysis (reference value: 0.2 %); assay type: functional; how it was run: as §2
SMMC-7721 [4] = assay: Induction of apoptosis in human SMMC-7721 cells incubated for 24 hrs by annexin V-FITC and PI staining based flow cytometry analysis; assay type: functional, cell-based; conditions: dose 1-4 µM; how it was run: as §2
RAW264.7 [5] = assay: Inhibition of NF-kappaB in mouse RAW264.7 cells assessed as reduction in LPS-induced IkappaBalpha phosphorylation incubated for 1 hr followed by LPS stimulation and measured after 30 mins by Western blot analysis; assay type: cell-based; conditions: dose 1-4 µM
How it was run: (§3)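 RAW264.7 incubated 1 h with compound (1.0, 2.0, 4.0 µM), then LPS 1.0 µg/mL for 30 min before extraction. Lysates blotted to nitrocellulose and probed overnight at 4 °C for total and phospho forms of p65, IκBα, Akt, ERK1/2, JNK and p38; secondary antibody 2 h at room temperature. ECL detection, normalized to GAPDH, mean ± SD of triplicate tests.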

HepG2 [6] = assay: Induction of apoptosis in human HepG2 cells assessed as viable cells at 4 uM incubated for 24 hrs by annexin V-FITC and PI staining based flow cytometry analysis (reference value: 94.2 %); assay type: functional; conditions: read-out: Activity; how it was run: as §2
SMMC-7721 [7] = assay: Induction of apoptosis in human SMMC-7721 cells assessed as necrotic cells at 1 uM incubated for 24 hrs by annexin V-FITC and PI staining based flow cytometry analysis (reference value: 1 %); assay type: functional; how it was run: as §2
RAW264.7 [8] = assay: Inhibition of NF-kappaB in mouse RAW264.7 cells assessed as reduction in LPS-induced p65 phosphorylation incubated for 1 hr followed by LPS stimulation and measured after 30 mins by Western blot analysis; assay type: cell-based; conditions: dose 1-4 µM; how it was run: as §3
[9] = Cytotoxicity against human HHL-5 cells assessed as reduction in cell viability incubated for 24 hrs by MTT assay; assay type: cell-based; conditions: HHL-5, 24 h
How it was run: (§4)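 Cells kept at 37 °C in 5% CO₂. HepG2 grown in DMEM with 10% serum; HHL-5, LO2 and SMMC-7721 in 1640 medium with 10% serum. Seeded, grown 24 h, then exposed 24 h to 10, 5, 2.5, 1.25, 0.625 and 0.3125 µg/mL. MTT (5 mg/mL) added for 4 h at 37 °C; formazan dissolved in DMSO, OD read at 570 nm. IC50 averaged from three replicates.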

RAW264.7 [10] = assay: Antiinflammatory activity against mouse RAW264.7 cells assessed as LPS-induced IL-6 at 5 uM pretreated for 2 hrs followed by LPS stimulation and measured after 22 hrs by ELISA relative to control (reference value: 0 %); assay type: functional; conditions: time 24 hrs
HepG2 [11] = assay: Induction of apoptosis in human HepG2 cells assessed as increase in Caspase-3 expression incubated for 24 hrs by Western blot analysis; assay type: functional, cell-based; conditions: dose 1-4 µM
How it was run: (§5)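 HepG2 exposed to 1.0, 2.0 or 4.0 µM for 24 h. Lysates separated by electrophoresis and blotted onto nitrocellulose. Probed overnight at 4 °C with anti-Bcl-2, anti-BAX or anti-cleaved caspase-3, then 2 h at room temperature with anti-mouse/rabbit IgG. ECL detection, GAPDH as loading control; quantified from more than three separate experiments.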

HepG2 [12] = assay: Induction of apoptosis in human HepG2 cells assessed as early apoptotic cells at 1 uM incubated for 24 hrs by annexin V-FITC and PI staining based flow cytometry analysis (reference value: 0.2 %); assay type: functional; how it was run: as §2
L02 = assay: Cytotoxicity against human L02 cells assessed as reduction in cell viability incubated for 24 hrs by MTT assay; assay type: cell-based; conditions: L02, 24 h; how it was run: as §4
SMMC-7721 [13] = assay: Induction of apoptosis in human SMMC-7721 cells assessed as viable cells at 1 uM incubated for 24 hrs by annexin V-FITC and PI staining based flow cytometry analysis (reference value: 93.3 %); assay type: functional; conditions: read-out: Activity; how it was run: as §2
RAW264.7 [14] = assay: Inhibition of NF-kappaB in mouse RAW264.7 cells assessed as reduction in LPS-induced Akt phosphorylation at 1 to 4 uM incubated for 1 hr followed by LPS stimulation and measured after 30 mins by Western blot analysis; assay type: cell-based; conditions: dose 1-4 µM; how it was run: as §3
HepG2 [15] = assay: Induction of apoptosis in human HepG2 cells assessed as necrotic cells at 4 uM incubated for 24 hrs by annexin V-FITC and PI staining based flow cytometry analysis (reference value: 0.8 %); assay type: functional; how it was run: as §2
RAW264.7 [16] = assay: Inhibition of NF-kappaB in mouse RAW264.7 cells assessed as reduction in LPS-induced JNK phosphorylation at 1 to 4 uM incubated for 1 hr followed by LPS stimulation and measured after 30 mins by Western blot analysis; assay type: cell-based; conditions: dose 1-4 µM; how it was run: as §3
HepG2 [17] = assay: Induction of apoptosis in human HepG2 cells assessed as late apoptotic cells at 4 uM incubated for 24 hrs by annexin V-FITC and PI staining based flow cytometry analysis (reference value: 4.8 %); assay type: functional; how it was run: as §2
RAW264.7 [18] = assay: Inhibition of NF-kappaB in mouse RAW264.7 cells assessed as reduction in LPS-induced p65 nuclear translocation at 4 uM pretreated with LPS for 15 mins followed by compound addition and measured after 2 hrs by DAPI staining based fluorescence microscopy; assay type: cell-based; conditions: time 135.0 min
How it was run: as §1, with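 “RAW264.7” for “HepG2”, “LPS (1 µg/mL)” for “TNF-α (10 ng/mL)”, “DAPI for 15 min;” for “DAPI; p65 location”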

HepG2 [19] = assay: Induction of apoptosis in human HepG2 cells assessed as viable cells at 1 uM incubated for 24 hrs by annexin V-FITC and PI staining based flow cytometry analysis (reference value: 94.2 %); assay type: functional; conditions: read-out: Activity; how it was run: as §2
SMMC-7721 [20] = assay: Induction of apoptosis in human SMMC-7721 cells assessed as early apoptotic cells at 4 uM incubated for 24 hrs by annexin V-FITC and PI staining based flow cytometry analysis (reference value: 0.3 %); assay type: functional; how it was run: as §2
HepG2 [21] = assay: Induction of apoptosis in human HepG2 cells assessed as increase in Bax expression incubated for 24 hrs by Western blot analysis; assay type: functional, cell-based; conditions: dose 1-4 µM; how it was run: as §5

In the case of `Cl.NC1=NC(c2cccc(F)c2)C2=C(N1)/C(=C/c1cccc(F)c1)CN(S(=O)(=O)c1ccc(C(F)(F)F)cc1)C2` (configuration not stated), the inhibition (HepG2 [1]) is reported as “Active”, the Activity (SMMC-7721 [2]) is reported as 9.2% and the Activity (HepG2 [3]) is reported as 49.8%. The Activity (SMMC-7721 [4]) was “Dose-dependent effect”, the inhibition (RAW264.7 [5]) was “Dose-dependent effect” and the viability at 4 µM (HepG2 [6]) was 30.6%. The Activity (SMMC-7721 [7]) was 0.7%, the inhibition (RAW264.7 [8]) was “Dose-dependent effect” and the IC50 [9] was 28.8 µM. The inhibition at 5 µM (RAW264.7 [10]) was 86.8%, the Activity (HepG2 [11]) was “Dose-dependent effect” and the Activity (HepG2 [12]) was 53.4%. The IC50 (L02) was 35.2 µM, the viability at 1 µM (SMMC-7721 [13]) was 80.8% and the inhibition (RAW264.7 [14]) was “Active”. The Activity (HepG2 [15]) was 1.2%, the inhibition (RAW264.7 [16]) was “Active” and the Activity (HepG2 [17]) was 18.5%. The inhibition (RAW264.7 [18]) was “Active”, the viability at 1 µM (HepG2 [19]) was 35.3% and the Activity (SMMC-7721 [20]) was 11.4%. The Activity (HepG2 [21]) was “Dose-dependent effect”.

From ChEMBL document CHEMBL4680257, “Discovery of novel NF-кB inhibitor based on scaffold hopping: 1,4,5,6,7,8-hexahydropyrido[4,3-d]pyrimidine” (Eur J Med Chem, 2020)
